Assays:
[1] = species on record: Xenopus laevis; assay: Tested for the effect on maxi-K-mediated outward current (mSlo) in Xenopus laevis oocytes at 20 uM; format: functional, frog
Procedure, shortened: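 Two-electrode voltage clamp was run on Xenopus laevis oocytes expressing cloned mSlo maxi-K channels. A single drug concentration was tested in at least five oocytes against iberiotoxin-sensitive outward K+ current. Output is the average percentage change in current relative to the drug-free control (100%).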

[2] = tested on: Rattus norvegicus; assay: (§1) Tested for concentration in brain after intravenous administration (4.7 mg/kg) to male rats; format: ADME, organism-based; settings: in vivo
Procedure, shortened: (§2)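 Male rats got an iv bolus of 4.7 mg/kg, N=3 at each time point. Whole brain and plasma were sampled through 24 h. AUC (ng-h/mL plasma, ng-h/g brain) was calculated by the trapezoidal rule over 0–24 h. Brain/plasma ratio was taken from the AUC values. Cmax, Tmax and elimination half-lives were derived for brain and plasma.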

[3] = Tested for plasma concentration after intravenous administration (4.7 mg/kg) to male rats; format: ADME, organism-based; settings: rat; procedure, shortened: as §2
[4] = as §1; format: ADME, organism-based; design: dose 4.7 mg/kg, route intravenous; settings: rat; procedure, shortened: as §2
[5] = Compound was evaluated for Tmax in brain after intravenous administration in male rats; format: ADME, organism-based; settings: rat; procedure, shortened: as §2
[6] = Ratio of the AUC values of brain and plasma after intravenous administration (4.7 mg/kg) to male rats was evaluated; format: ADME, organism-based; settings: rat; procedure, shortened: as §2
[7] = Ratio in brain and plasma after 0.25 hrs of intravenous administration (5 mg/kg) to male rats was evaluated; format: ADME, organism-based; settings: rat
Procedure, shortened: (§3)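 Male rats got a single iv bolus of 5 mg/kg. Plasma and whole brain were sampled at 0.25 h and 2 h. Plasma is in ng/mL and brain in ng/g wet weight, each the mean of three animals ± standard deviation. Brain detection limit was 50 ng/g. Brain/plasma ratio was computed at each time point.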

[8] = Ratio in brain and plasma after 2 hrs of intravenous administration (5 mg/kg) to male rats was evaluated; format: ADME, organism-based; settings: rat; procedure, shortened: as §3
[9] = Half-life in brain after intravenous administration (4.7 mg/kg) to male rats; format: ADME, organism-based; settings: rat; procedure, shortened: as §2
[10] = Half-life in plasma after intravenous administration (4.7 mg/kg) to male rats; format: ADME, organism-based; settings: rat; procedure, shortened: as §2
[11] = Tested for concentration in brain after 0.25 hrs of intravenous administration (5 mg/kg) to male rats; format: ADME, organism-based; settings: rat; procedure, shortened: as §3
[12] = Tested for concentration in brain after 2 hrs of intravenous administration (5 mg/kg) to male rats; format: ADME, organism-based; settings: rat; procedure, shortened: as §3
[13] = Tested for plasma concentration in the after 0.25 hrs of intravenous administration (5 mg/kg) to male rats; format: ADME, organism-based; settings: rat; procedure, shortened: as §3
[14] = Tested for plasma concentration in the after 2 hrs of intravenous administration (5 mg/kg) to male rats; format: ADME, organism-based; settings: rat; procedure, shortened: as §3
[15] = Tested for ratio in brain and plasma after 0.25 hrs of intravenous administration (5 mg/kg) to male rats; format: ADME, organism-based; settings: rat; procedure, shortened: as §3
[16] = Tested for ratio in brain and plasma after 2 hrs of intravenous administration (5 mg/kg) to male rats; format: ADME, organism-based; settings: rat; procedure, shortened: as §3
[17] = Tested for plasma concentration after 0.25 hrs of intravenous administration (5 mg/kg) to male rats; format: ADME, organism-based; settings: rat; procedure, shortened: as §3
[18] = Tested for plasma concentration after 2 hrs of intravenous administration (5 mg/kg) to male rats; format: ADME, organism-based; settings: rat; procedure, shortened: as §3

Compound: Nc1c(O)nc2ccc(C(F)(F)F)cc2c1-c1ccccc1O
- Increase [1]: 137%

Compound: O=c1[nH]c2cc(C(F)(F)F)ccc2n1-c1cc(Cl)ccc1O
- Increase [1]: 132%

Compound: COc1ccc(Cl)cc1-c1c(N)c(O)nc2ccccc12
- Increase [1]: 108%

Compound: Nc1c(O)nc2ccc(Cl)cc2c1-c1cc(Cl)ccc1O
- Increase [1]: 157%

Compound: CS(=O)(=O)Nc1c(O)nc2ccc(C(F)(F)F)cc2c1-c1cc(Cl)ccc1O
- Increase [1]: 164%

Compound: Nc1c(O)nc2c(C(F)(F)F)cccc2c1-c1cc(Cl)ccc1O
- Increase [1]: 112%

Compound: Nc1c(O)nc2ccc(C(F)(F)F)cc2c1-c1cc(Cl)ccc1O
- AUC [2]: 19300 ng·h/g
- AUC [3]: 2700 ng·h/mL
- Cmax [4]: 1990 ng/g
- Tmax [5]: 4.8 min
- Kp [6]: 7.1
- Kp at 0.25 h [7]: 1.6
- Kp at 2 h [8]: 5.3
- half-life [9]: 8.1 h
- half-life [10]: 7.6 h
- concentration at 0.25 h [11]: 1310 ng/g
- concentration at 2 h [12]: 1490 ng/g
- concentration at 0.25 h [13]: 802 ng/mL
- concentration at 2 h [14]: 281 ng/mL
- Increase [1]: 186%

Compound: Nc1c(O)nc2ccccc2c1-c1cc(Cl)ccc1O
- Increase [1]: 114%

Compound: Nc1c(O)nc2ccc(C(F)(F)F)cc2c1-c1ccccc1
- Increase [1]: 111%

Compound: O=S(=O)(Nc1c(O)nc2cc(C(F)(F)F)ccc2c1-c1cc(Cl)ccc1O)C(F)(F)F
- Increase [1]: 213%

Compound: Nc1c(O)nc2cccc(C(F)(F)F)c2c1-c1cc(Cl)ccc1O
- Increase [1]: 191%

Compound: CC(=O)Nc1c(O)nc2ccc(C(F)(F)F)cc2c1-c1cc(Cl)ccc1O
- Increase [1]: 120%

Compound: Nc1c(O)nc2cc(C(F)(F)F)ccc2c1-c1cc(Cl)ccc1O
- Kp at 0.25 h [15]: 1.3
- Kp at 2 h [16]: 4.4
- concentration at 0.25 h [11]: 1470 ng/g
- concentration at 2 h [12]: 1480 ng/g
- concentration at 0.25 h [17]: 1170 ng/mL
- concentration at 2 h [18]: 339 ng/mL
- Increase [1]: 159%

Compound: O=S(=O)(Nc1c(O)nc2ccc(C(F)(F)F)cc2c1-c1cc(Cl)ccc1O)C(F)(F)F
- concentration at 0.25 h [11]: < 50 ng/g
- concentration at 2 h [12]: < 50 ng/g
- concentration at 0.25 h [13]: 1230 ng/mL
- concentration at 2 h [14]: 125 ng/mL
- Increase [1]: 343%
